In assay [1] the test system is BT-474. Put plainly: Cytotoxicity against human BT-474 cells assessed as reduction in cell viability incubated for 48 hrs by MTT assay. Type of assay: functional, cell-based. As to conditions: BT-474, 48 h. The procedure, abridged:
(§1)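 Cells plated at 3000-4500 per well and treated after 24 h. DMSO stocks (20 mM) were diluted in medium to final DMSO <0.1%, twofold series […], 48 h. MTT (0.5 mg/mL) was added for 4 h, formazan dissolved in DMSO, absorbance read at 570 nm.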

Assay [2] deals with BT-474. Put plainly: Induction of mitochondrial membrane potential loss in human BT-474 cells assessed as depolarized cell population (P1) at 2.5 uM incubated for 48 hrs by JC1 staining based flow cytometry (reference value: 98.09 %). Type of assay: functional. In outline: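 Cells (1x10⁶/mL) adhered overnight, then exposed to 0.5, 1 and 2.5 μM for 48 h. Collected, PBS-washed, incubated with JC-1 dye (1 μM) for 30 min at 37 °C, washed twice, trypsinized, centrifuged and read by flow cytometry.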

The subject of assay [3] is BT-474. In words: Cell cycle arrest in human BT-474 cells assessed as decrease in G0/G1 accumulation in phase at 2.5 uM by propidium iodide staining based flow cytometry(reference value: 60.53%). Type of assay: functional. Also on record: scale not given: the % may be the effect or the level left. The procedure, abridged: (§2)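 Seeded at 1 x 10⁵ cells/well, after 24 h serum-starved 6 h to synchronize, then returned to FBS-containing medium and treated at 0.5, 1 and 2.5 μM. Harvested cells were PBS-washed, fixed in ice-cold 70% ethanol, stained with propidium iodide (50 μg/mL) plus RNase A for 20 min at 37 °C in the dark. About 10,000 events analysed by flow cytometry.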
(Flow cytometry measures light scatter and fluorescence of single cells or particles in a stream.)

The test system of assay [4] is BT-474. In words: Cell cycle arrest in human BT-474 cells assessed as increase in accumulation in S phase at 2.5 uM by propidium iodide staining based flow cytometry(reference value: 2.22%). Type of assay: functional. The procedure, abridged:
as §2

Assay [5] deals with HeLa. Put plainly: Cytotoxicity against human HeLa cells assessed as reduction in cell viability incubated for 48 hrs by MTT assay. Type of assay: functional, cell-based. The procedure, abridged:
as §1
A general note: Tetrazolium dyes change colour on reduction, which living cells bring about.

Assay [6] has as its system BT-474. Put plainly: Induction of morphological changes in human BT-474 cells assessed as cell shrinkage incubated for 48 hrs by phase-contrast microscope method. Type of assay: functional, cell-based. The settings on record: dose microM 0.5-2.5, time 48.0 hrs. The procedure, abridged: (§3)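 Plated at 5×10^4 cells/well, dosed after 24 h at 0.5, 1 and 2.5 μM. After 48 h, morphology was examined and photographed under phase-contrast microscopy.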

Assay [7] relates to BT-474. In words: Induction of apoptosis in human BT-474 cells assessed as chromatin condensation at 0.5 to 2.5 uM incubated for 24 hrs by DAPI staining based DAPI staining based confocal microscopic analysis. Type of assay: functional, cell-based. The settings on record: dose microM 0.5-2.5, time 24.0 hrs.
In assay [8] the target is Tubulin (Homo sapiens) (UniProt P68371+Q9H4B7+P0DPH7+P68366+Q13509+Q71U36+P04350+Q3ZCM7+P07437+P68363+Q9BQE3+Q6PEY2+Q13885+Q9BVA1+Q9BUF5). In words: Inhibition of tubulin (unknown origin) polymerization by cell free in vitro assay. Type of assay: protein-complex assay.
For assay [9], the system named is BT-474. In words: Induction of morphological changes in human BT-474 cells assessed as loss of cell-cell adhesion incubated for 48 hrs by phase-contrast microscope method. Type of assay: functional, cell-based. As to conditions: dose microM 0.5-2.5, time 48.0 hrs. The procedure, abridged:
as §3

Assay [10] has as its system BT-474. In words: Cell cycle arrest in human BT-474 cells assessed as increase in accumulation in S phase at 1 uM by propidium iodide staining based flow cytometry(reference value: 2.22%). Type of assay: functional. The procedure, abridged:
as §2

Assay [11] deals with BT-474. Put plainly: Cell cycle arrest in human BT-474 cells assessed as increase in accumulation in G1 phase at 0.5 uM by propidium iodide staining based flow cytometry(reference value: 4.06%). Type of assay: functional. The procedure, abridged:
as §2

The source made the active and inactive calls. No cut-off for these calls is given here.

In general, IC50 refers to the concentration needed to halve the response being measured.

In the case of `O=C(c1cn(Cc2cccc(Oc3ccccc3)c2)nn1)N1CCN(S(=O)(=O)c2ccc(Br)cc2)CC1`, the IC50 in assay [1] worked out at 990 nM; in assay [5], 1020 nM. Besides, the Activity in assay [2] is on record as 10.81%; in assay [3], 9.09%; in assay [4] it was 5.57%; in assay [10], 5.85%; in assay [11], 11%. The result in assay [6], in assay [7] and in assay [9] was Active. In addition, in assay [8], the inhibition entry was “Active”.

The values above are taken from ChEMBL document CHEMBL4699431, “Design and synthesis of substituted (1-(benzyl)-1H-1,2,3-triazol-4-yl)(piperazin-1-yl)methanone conjugates: study on their apoptosis inducing ability and tubulin polymerization inhibition” (RSC Med Chem, 2020).
